An excerpt weighted towards active compounds, which were near 3.1% of everything screened.
PGC1a acetyl inh: inhibitors of PGC1a acetylation signal, primary screen, cell-based, U2OS, AlphaScreen, inhibitor mode. hit rate 0.17% among 350,000. AlphaScreen anti-acetyl-lysine; with virally co-expressed GCN5 acetyltransferase. inhibition, % at 15.6 µM;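 active means every replicate shows inhibition of at least 40%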
FGF22 binding-1: binders of human FGF22 protein, primary screen, FGF22 synaptogenesis inhibitor project, biophysical, thermal shift, single point; Fibroblast growth factor 22 (Homo sapiens), Q9HCT0; recombinant FGF22 thermal shift, SYPRO orange fluorescence; percent of sucrose octasulfate shift, DMSO zero; activity (Tm shift, normalised), % at 9.99 µM; hit rate 1.5% among 340,000; AID 651658, 2012;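 active means mean Tm shift, scaled 0 neutral to 100 positive control, at about 1.3% or above, every replicate too, limit read from the data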
Target sequence (Q9HCT0 whole entry, looked up): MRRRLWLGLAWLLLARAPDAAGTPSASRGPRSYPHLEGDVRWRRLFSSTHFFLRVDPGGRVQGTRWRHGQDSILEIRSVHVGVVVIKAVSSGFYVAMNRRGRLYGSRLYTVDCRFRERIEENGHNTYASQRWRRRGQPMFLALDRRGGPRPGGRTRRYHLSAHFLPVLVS
EWS-Fli inh: EWS/Fli-driven NR0B1 reporter inhibitors, primary screen, A673 cells, NR0B1 luciferase, luminescence, MLPCN library. hit rate 0.67% among 350,000. viability-normalised. inhibition, % at 12.6 µM;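 active means mean inhibition of at least 50% after viability correction, with every replicate also passing that limit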;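 further: firefly luciferase signal divided by Alamar Blue viability fluorescence both relative to DMSO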
HIV Env fusion: inhibitors of HIV-1 Env-driven cell-cell fusion, primary screen, HeLa-JRFL effector, CEM21 target cells, luciferase; AID 651610, 2012; inhibition, % at 12.3 µM; hit rate 1.1% among 360,000;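 active means mean replicate inhibition score of at least 50 and every replicate individually at or above 50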
FN deposit inh: inhibitors of fibronectin matrix deposition, primary screen, AH1F cells, Alexa488-fibronectin fluorescence, plate reader; AH1F fibroblasts, overnight; inhibition, % at 12.6 µM; hit rate 0.086% among 350,000; AID 743247, 2014;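 active means mean inhibition across replicates of 30% or more, regardless of how many single replicates reach that level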
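Assay system: AH1F fibroblasts assembling fluorescent fibronectin matrix; Amount: 10000 AH1F cells per well; Buffer or medium: DMEM, 2% serum; Probe or stimulus: Alexa488-fibronectin, 24 nM final in well; Doses: single compound dose, delivered by pin transfer; Incubation: 1 h adhesion, overnight exposure; Measured by: fluorescence 485/525 nm; Read-out: fibronectin deposition inhibition.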
PAX8 inh HTS: inhibitors of PAX8-driven TPO luciferase reporter, primary screen, RMG-I cells, single concentration. SteadyGlo, 24 h. inhibition, % at 12.6 µM. hit rate 1.2% among 360,000;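 active means mean replicate inhibition at least 60% with every replicate also reaching 60%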;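 further: luciferase light reporting Pax8 driven TPO promoter activity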
FGF22 binding-2: binders of human FGF22 protein, dose response, FGF22 synaptogenesis inhibitor project, biophysical, thermal shift, cherry-pick retest | shares compounds with FGF22 binding-1 | recombinant FGF22 thermal shift, SYPRO orange fluorescence | thermal shift activity, °C (ΔTm) at 38 µM | hit rate 2% among 1,000;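 active means fitted rise in melting shift crosses a set limit at or below the top valid dose tested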
FGF22 TSA DP: binders of human FGF22 protein, dose response, FGF22 synaptogenesis inhibitor project, biophysical, thermal shift, dry powder. shares compounds with FGF22 binding-1. Thermal shift assay, SYPRO orange, melting temperature shift. Tm shift (activity), % at 38 µM. 50 tested, under 10 active;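 active means compounds whose fitted dose curve of melting temperature shift rises past a set threshold within the tested doses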
TSA no protein: compound-only thermal shift signal without protein, dose response, artefact control for FGF22 binder project, biochemical, cherry-picked samples, RT-PCR instrument | shares compounds with FGF22 binding-1 | compound-only SYPRO orange thermal shift counter-screen, no protein | AC50, µM (doses to about 38 µM) | hit rate 2% among 1,000 | AID 743019, 2013;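 active means rising signal whose fitted curve reaches the 0.54 level within the top valid dose, showing a melting point, actives reach about 13 µM in these data; inactive means the rest, including activity in the opposite direction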; further: value is where the raw curve crosses a fixed level and not half-maximal
Hits are given with their value; i = inactive; nt = no result given; ! = not confirmed by another sample.

SMILES	PGC1a acetyl inh	FGF22 binding-1	EWS-Fli inh	HIV Env fusion	FN deposit inh	PAX8 inh HTS	FGF22 binding-2	TSA no protein	others
COc1cc(NC(=O)c2ccnc(N)c2)cc(C(=O)Nc2cccc(C(F)(F)F)c2)c1	i	i	i	i	i	i	nt	nt
C[C@H]1CN([C@@H](C)CO)C(=O)c2cc(C#CCc3ccccc3)cnc2O[C@@H]1CN(C)Cc1ccc(C(=O)O)cc1	i	i	i	i	i	i	nt	nt
C[C@H](CO)N1C[C@H](C)[C@@H](CN(C)C(=O)Nc2cccc3ccccc23)Oc2c(NC(=O)C3CC3)cccc2C1=O	nt	2.2	i	i	nt	i	i	i
CSc1ncccc1C(=O)NCC1CCCCC1	nt	i	i	i	i	i	nt	nt
C[C@@H]1CCCCO[C@H](CN(C)C(=O)Nc2ccc3c(c2)OCO3)[C@@H](C)CN([C@H](C)CO)C(=O)c2cc(NC(=O)Nc3ccc(F)cc3)ccc2O1	i	i	i	i	nt	i	nt	nt
Cc1nn(-c2ccccc2)c(C)c1/C=N/NC(=O)c1cc(-c2cccs2)[nH]n1	nt	1.6	i	i	i	i	i	i
COc1ccc(S(=O)(=O)N(C(C)=O)c2ccc(OC(C)=O)c3ccccc23)cc1[N+](=O)[O-]	i	1.5	i	i	i	i	i	i
CCCN1[C@H](C(=O)NCC2CC2)[C@@H](CO)[C@@H]2Cn3c(ccc(-c4ccccc4)c3=O)[C@@H]21	nt	i	i	nt	nt	i	nt	nt
Cc1c(Cl)c([N+](=O)[O-])nn1CC(=O)NCc1ccco1	i	nt	nt	nt	nt	nt	nt	nt
O=C(N[C@H]1CC[C@@H](CCNC(=O)c2ccccc2F)O[C@H]1CO)c1cnccn1	i	i	i	i	i	i	nt	nt
CC(C)NC(=O)Nc1ccc2c(c1)C(=O)N([C@H](C)CO)C[C@H](C)[C@H](CN(C)C(=O)Nc1cccc3ccccc13)O2	i	18.6	nt	i	i	i	i	i
COc1ccccc1NC(=O)Nc1cccc(NC(C)=O)c1	i	3.1	i	i	i	i	i	i
COc1ccc(CN(C)C[C@H]2Oc3ccc(NC(=O)Cc4ccccc4)cc3C(=O)N([C@H](C)CO)C[C@@H]2C)cc1	i	1.5	nt	i	i	i	i	i
COc1ccc(CN(C)C[C@H]2Oc3c(NS(C)(=O)=O)cccc3C(=O)N([C@@H](C)CO)C[C@H]2C)cc1	i	3.1	nt	i	i	i	i	i
Nc1nccc(-c2ccc(-n3cccc3)cc2)n1	i	2.3	i	i	i	i	i	i
COc1ccc(C)cc1NC(=O)C1CCN(S(=O)(=O)c2cccs2)CC1	i	1.9	i	i	i	i	i	i
CCOC(=O)[C@@H]1[C@H]2COc3cc(OC)ccc3[C@H]2N2C(=O)N(c3ccc(C)cc3)C(=O)[C@]12C	i	1.6	i	i	i	i	i	i
COC(=O)c1c(NC(=O)CN2CCC3(O)CCCCC3C2c2ccc(F)cc2)sc(C)c1C (stereo unspecified)	nt	nt	nt	i	i	i	nt	nt
CN1CCN(C(=O)C[C@H]2C=C[C@H](NC(=O)c3ccc4c(c3)OCO4)[C@H](CO)O2)CC1	i	1.5	i	i	i	i	i	i
C=CCOc1ccc2c(c1)C(=NO)c1cc(OCC=C)ccc1-2	i	14	i	nt	nt	nt	i	i
C[C@@H]1CN([C@H](C)CO)C(=O)c2cc(NC(=O)Nc3ccc(C(F)(F)F)cc3)ccc2O[C@@H]1CN(C)Cc1ccc(C(=O)O)cc1	i	1.4	i	nt	nt	nt	i	i
CC(C)(C)NC(=O)N1CCC(CO)(Cc2ccccc2Cl)CC1	i	1.5	i	i	i	i	i	i
O=C(NCC1CCCCC1)c1cccnc1Cl	i	1.5	i	i	i	i	i	i
CN1C(=O)c2cc(NC(=O)c3cccc(F)c3)ccc2OC[C@H]2O[C@@H](CC(=O)N3CCc4ccccc4C3)CC[C@H]21	i	1.3	i	nt	i	i	i	i
COc1ccccc1NS(=O)(=O)c1cccc(NC(=O)c2cc3ccccc3oc2=O)c1	i	1.8	i	i	i	i	i	i
SMILES	PGC1a acetyl inh	FGF22 binding-1	EWS-Fli inh	HIV Env fusion	FN deposit inh	PAX8 inh HTS	FGF22 binding-2	TSA no protein	others
CSCCC(NS(=O)(=O)c1ccc(Cl)c(Cl)c1)C(=O)O (stereo unspecified)	i	1.4	i	i	i	i	i	i
Cc1ccc(-c2nnn(CC(=O)NCCc3ccc4c(c3)OCO4)n2)cc1	i	8.9	i	i	i	i	i	i
O=C(CNS(=O)(=O)c1ccccc1)OCC(=O)c1c[nH]c2ccccc12	i	2.1	i	i	i	i	i	i
O=C(C[C@H]1CC[C@H](NC(=O)c2cnccn2)[C@@H](CO)O1)NCc1ccccc1F	nt	i	i	i	i	i	nt	nt
C[C@@H](NC(=O)[C@H]1[C@H](CO)[C@H]2Cn3c(cccc3=O)[C@@H]1N2C(=O)C1CC1)c1ccccc1	nt	i	i	nt	nt	nt	nt	nt
CO[C@@H]1CN(C)C(=O)c2ccc(NS(=O)(=O)c3cn(C)cn3)cc2OC[C@H](C)N(Cc2cccc(F)c2)C[C@@H]1C	i	i	i	nt	i	nt	nt	nt
CCCC#Cc1cnc2c(c1)C(=O)N([C@@H](C)CO)C[C@H](C)[C@H](CN(C)C(=O)c1ccccc1)O2	i	i	i	i	i	i	nt	nt
O=C(O)Cc1ccc(NC(=O)c2ccc(Cl)c(Cl)c2)cc1	i	1.8	i	i	i	i	i	i	FGF22 TSA DP=i
C[C@@H]1CN([C@H](C)CO)C(=O)c2cccc(NC(=O)c3ccncc3)c2O[C@H]1CN(C)Cc1ccccc1	i	i	i	i	nt	nt	nt	nt
CCC(=O)Nc1ccc2c(c1)C(=O)N(C)C[C@H](OC)[C@@H](C)CN(C(=O)CC)[C@@H](C)CO2	i	1.5	i	i	i	nt	i	i

Screening data (PubChem BioAssay)
